Measured values of several laboratories.
Compare with care: the assays were run in different laboratories.
Target: Mitogen-activated protein kinase 12 (MAPK12, Homo sapiens, UniProt P53778)
Residues used in one study (P53778 1-367): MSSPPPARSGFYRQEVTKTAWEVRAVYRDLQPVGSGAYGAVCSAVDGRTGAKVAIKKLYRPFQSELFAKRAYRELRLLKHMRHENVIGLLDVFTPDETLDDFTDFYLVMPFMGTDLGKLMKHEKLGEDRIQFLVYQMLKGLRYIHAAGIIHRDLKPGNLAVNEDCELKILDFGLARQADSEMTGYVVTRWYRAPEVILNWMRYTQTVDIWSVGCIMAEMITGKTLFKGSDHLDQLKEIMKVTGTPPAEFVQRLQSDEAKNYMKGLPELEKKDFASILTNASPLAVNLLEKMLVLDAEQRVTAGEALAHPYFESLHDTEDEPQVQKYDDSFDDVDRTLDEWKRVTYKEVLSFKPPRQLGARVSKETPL

Compound	test	setting	remaining binding
C=CC(=O)N1CCC(C(=O)NCC(=O)N2CCN(c3nc(-c4cnc(N)nc4C(F)F)nc(N4CCOCC4)n3)CC2)CC1	binding, competition with immobilised ligand	1 µM	96%
CN(C)c1nccc(-c2cnn3ncccc23)n1	binding	1 µM	60%
CCN1CCN(Cc2ccc(C(=O)Nc3ccc(C)c(Oc4ccc5c(c4)CC(=O)N5)c3)cc2C(F)(F)F)CC1	binding, competition with immobilised ligand	1 µM	100%
O=C(c1ccc(Nc2ncc(Cl)c(-c3cc4ccccc4s3)n2)cc1)N1CCC(N2CCCC2)CC1	binding, competition with immobilised ligand	1 µM	86%
C[C@@H](c1ccc(-n2cnc3c(N)ncnc32)cc1)N1CCc2nn(C)c(Cc3ccccc3)c2C1=O	binding, competition with immobilised ligand	0.1 µM	90%
O=C(c1ccc(Nc2nccc(-c3cc4ccccc4s3)n2)cc1)N1CCC(N2CCCC2)CC1	binding, competition with immobilised ligand	1 µM	88%
COc1ccc2cc(OCC3(C(=O)O)CN(C(=O)c4ccc(F)cc4)C3)ccc2c1	cell-free assay, competition with immobilised ligand	1 µM	100%
COc1cnc(Nc2cccc(S(N)(=O)=O)c2)nc1N1CCN(c2ccccc2)CC1	binding, competition with immobilised ligand	1 µM	91%
O=C(NCC1CCOCC1)c1n[nH]cc1NC(=O)c1c(F)cccc1F	binding, competition with immobilised ligand	1 µM	100%
C[C@@H]1CN(c2cc(-c3n[nH]c4ccc(OC5(C)CC5)cc34)ncn2)C[C@H](C)O1	cell-free assay, competition with immobilised ligand	0.1 µM	96%
C[C@H]1CCN(c2nccc(-c3cnn4ncccc34)n2)C1	binding	1 µM	37%
Cc1c[nH]c2nccc(Oc3c(F)cc(Nc4cc(Cl)nc(N)n4)cc3F)c12	cell-free assay, competition with immobilised ligand	0.1 µM	100%
CN(CCCC(F)(F)F)c1nccc(-c2cnn3ncccc23)n1	binding	1 µM	100%
O=C(NCCCN1CCOCC1)c1ccc(Nc2nccc(-c3cc4ccccc4s3)n2)cc1	binding, competition with immobilised ligand	1 µM	100%
c1cnn2ncc(-c3ccnc(N4CCC45COC5)n3)c2c1	binding	1 µM	65%
Cc1cc(NC(=O)c2cccc(S(F)(F)(F)(F)F)c2)cc(-n2ccn3nc(-c4cccnc4)cc23)c1	cell-free assay, competition with immobilised ligand	1 µM	41.7%
Cc1cnn2ncc(-c3ccnc(N(C)C)n3)c2c1	binding	1 µM	85%
CNC(=O)Nc1ccc2c(c1)[C@@]1(CC2)OC(=O)N(CC(=O)N(Cc2ccc(F)cc2)[C@@H](C)C(F)(F)F)C1=O	cell-free assay, competition with immobilised ligand	1 µM	96%
F[C@@H]1CCN(c2nccc(-c3cnn4ncccc34)n2)C1	binding	1 µM	100%
Cc1nc(N2CC[C@@H](O)C2)ncc1-c1cc(C(F)(F)F)cc2[nH]ncc12	binding, competition with immobilised ligand	1 µM	100%
